Data as given in ChEMBL document CHEMBL1817631, “Synthesis and characterization of tritylthioethanamine derivatives with potent KSP inhibitory activity” (Bioorg Med Chem, 2011).
Activity calls are given as the source filed them. No cut-off for these calls is given here.

Columns and labels:
HeLa [1] = experiment: Effect on interphase microtubule organization in human HeLa cells at 1 uM; format: functional, cell-based
Procedure, shortened: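 HeLa cells were grown in MEM/Earle's BSS with 10% FBS at 37 °C and 5% CO2, then treated 4 h with 1 μM compound or 0.1% DMSO carrier. Cells were fixed in 100% MeOH at −20 °C and blocked in PBS-5% BSA. They were stained overnight at 4 °C with mouse anti-tubulin and for DNA, then imaged by epifluorescence with structured illumination.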

[2] = target: Kinesin-like protein KIF2C (Homo sapiens) (UniProt Q99661); experiment: Inhibition of MACK
Procedure, shortened: (§1)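 Microtubule-activated ATPase end-point assay with kinesin motor domain at 0.08 μg/μl final. Reactions were started with 2 mM ATP, run 5 min at room temperature, and stopped with CytoPhos. After 10 min more, absorbance was read at 650 nm. Compounds were tested at 0.25–10 μM against a 0.1% DMSO control, in triplicate. IC50 came from four-parameter non-linear regression.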

[3] = target: Centromere-associated protein E (Homo sapiens) (UniProt Q02224); experiment: Inhibition of CENP-E; procedure, shortened: as §1
[4] = target: Chromosome-associated kinesin KIF4A (Homo sapiens) (UniProt O95239); experiment: Inhibition of chromokinesin
HeLa [5] = experiment: Induction of KSP depletion in human HeLa cells after 4 hrs by immunofluorescence analysis; format: functional, cell-based
Procedure, shortened: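 HeLa cells were treated 4 h across a concentration series of compound in DMSO, then fixed in 100% MeOH at −20 °C. They were probed overnight at 4 °C with mouse anti-KSP and rabbit anti-EB1 to mark microtubules, with Alexa Fluor secondaries and DNA counterstain. KSP (green channel) images were taken at equivalent exposure times.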

HeLa [6] = experiment: Induction of KSP depletion in human HeLa cells after 4 hrs by immunofluorescence analysis relative to STLC; format: functional
Procedure, shortened: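 HeLa cells in MEM/Earle's BSS with 10% FBS at 37°C, 5% CO2 were exposed 4 h to DMSO-dissolved compound over a range of doses. They were then fixed in 100% MeOH at −20°C (≥30 min), rehydrated in PBS, blocked in PBS-5% BSA, and stained overnight at 4°C with mouse anti-KSP plus rabbit anti-EB1 (microtubules). DNA was counterstained. Green channel was imaged at equal exposure.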

[7] = target: T1, Kinesin-like protein Klp61F (Drosophila melanogaster) (UniProt P46863); experiment: Inhibition of Drosophila melanogaster Klp61F in S2 cells at 100 uM up to 7 hrs by immunofluorescence analysis; format: cell-based
T1 sequence (whole entry): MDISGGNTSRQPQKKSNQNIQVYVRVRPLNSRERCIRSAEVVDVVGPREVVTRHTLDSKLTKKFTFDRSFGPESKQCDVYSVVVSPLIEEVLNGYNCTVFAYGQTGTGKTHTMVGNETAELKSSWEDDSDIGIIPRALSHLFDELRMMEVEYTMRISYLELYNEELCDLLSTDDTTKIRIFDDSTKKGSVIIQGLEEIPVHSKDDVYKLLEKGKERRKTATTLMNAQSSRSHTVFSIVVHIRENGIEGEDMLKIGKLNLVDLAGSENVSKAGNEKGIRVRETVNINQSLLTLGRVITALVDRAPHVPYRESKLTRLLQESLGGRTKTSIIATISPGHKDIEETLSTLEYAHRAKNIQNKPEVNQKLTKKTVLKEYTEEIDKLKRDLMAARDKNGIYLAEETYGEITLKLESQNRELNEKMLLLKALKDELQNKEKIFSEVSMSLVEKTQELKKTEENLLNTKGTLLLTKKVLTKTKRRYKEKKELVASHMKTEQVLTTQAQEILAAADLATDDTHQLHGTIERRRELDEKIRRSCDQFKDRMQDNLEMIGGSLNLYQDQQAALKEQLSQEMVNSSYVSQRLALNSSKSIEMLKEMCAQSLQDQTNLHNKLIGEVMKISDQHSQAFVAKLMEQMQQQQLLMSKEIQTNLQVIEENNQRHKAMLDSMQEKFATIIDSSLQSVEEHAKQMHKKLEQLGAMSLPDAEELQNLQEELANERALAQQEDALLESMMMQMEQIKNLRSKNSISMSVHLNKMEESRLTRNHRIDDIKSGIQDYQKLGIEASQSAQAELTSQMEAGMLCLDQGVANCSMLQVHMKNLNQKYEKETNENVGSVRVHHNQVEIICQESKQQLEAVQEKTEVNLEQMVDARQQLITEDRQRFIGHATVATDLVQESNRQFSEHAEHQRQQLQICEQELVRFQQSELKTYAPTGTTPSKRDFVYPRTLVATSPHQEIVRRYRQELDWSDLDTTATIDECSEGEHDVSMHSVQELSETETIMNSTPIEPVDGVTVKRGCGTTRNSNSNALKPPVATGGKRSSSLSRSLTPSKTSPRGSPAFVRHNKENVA
Procedure, shortened: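 Drosophila S2 cells were exposed to compound over a three-log concentration range up to 100 μM, with treatments extending up to 7 h. Bipolar spindle formation was scored by immunofluorescence.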

K562 = experiment: Growth inhibition of human K562 cells; format: functional
[8] = Growth inhibition of human […] cells; format: functional
SR = experiment: Growth inhibition of human SR cells; format: functional
A549 = experiment: Growth inhibition of human A549 cells; format: functional
EKVX = experiment: Growth inhibition of human EKVX cells; format: functional
NCI-H226 = experiment: Growth inhibition of human NCI-H226 cells; format: functional
NCI-H522 = experiment: Growth inhibition of human NCI-H522 cells; format: functional
HCC 2998 = experiment: Growth inhibition of human HCC2998 cells; format: functional
HCT-15 = experiment: Growth inhibition of human HCT15 cells; format: functional
KM12 = experiment: Growth inhibition of human KM12 cells; format: functional
SW-620 = experiment: Growth inhibition of human SW620 cells; format: functional
SF-539 = experiment: Growth inhibition of human SF539 cells; format: functional
SNB-19 = experiment: Growth inhibition of human SNB19 cells; format: functional
Malme-3M = experiment: Growth inhibition of human MALME-3M cells; format: functional
M14 = experiment: Growth inhibition of human M14 cells; format: functional
SK-MEL-2 = experiment: Growth inhibition of human SK-MEL-2 cells; format: functional
SK-MEL-28 = experiment: Growth inhibition of human SK-MEL-28 cells; format: functional
UACC-257 = experiment: Growth inhibition of human UACC257 cells; format: functional
UACC-62 = experiment: Growth inhibition of human UACC62 cells; format: functional
OVCAR-3 = experiment: Growth inhibition of human OVCAR3 cells; format: functional
OVCAR-4 = experiment: Growth inhibition of human OVCAR4 cells; format: functional
OVCAR-5 = experiment: Growth inhibition of human OVCAR5 cells; format: functional
OVCAR-8 = experiment: Growth inhibition of human OVCAR8 cells; format: functional
786-0 = experiment: Growth inhibition of human 786-0 cells; format: functional
SN12C = experiment: Growth inhibition of human SN12C cells; format: functional
TK-10 = experiment: Growth inhibition of human TK10 cells; format: functional

Chain of Kinesin-like protein KIF2C (Homo sapiens) (Q99661 whole entry, the tested form may be a part): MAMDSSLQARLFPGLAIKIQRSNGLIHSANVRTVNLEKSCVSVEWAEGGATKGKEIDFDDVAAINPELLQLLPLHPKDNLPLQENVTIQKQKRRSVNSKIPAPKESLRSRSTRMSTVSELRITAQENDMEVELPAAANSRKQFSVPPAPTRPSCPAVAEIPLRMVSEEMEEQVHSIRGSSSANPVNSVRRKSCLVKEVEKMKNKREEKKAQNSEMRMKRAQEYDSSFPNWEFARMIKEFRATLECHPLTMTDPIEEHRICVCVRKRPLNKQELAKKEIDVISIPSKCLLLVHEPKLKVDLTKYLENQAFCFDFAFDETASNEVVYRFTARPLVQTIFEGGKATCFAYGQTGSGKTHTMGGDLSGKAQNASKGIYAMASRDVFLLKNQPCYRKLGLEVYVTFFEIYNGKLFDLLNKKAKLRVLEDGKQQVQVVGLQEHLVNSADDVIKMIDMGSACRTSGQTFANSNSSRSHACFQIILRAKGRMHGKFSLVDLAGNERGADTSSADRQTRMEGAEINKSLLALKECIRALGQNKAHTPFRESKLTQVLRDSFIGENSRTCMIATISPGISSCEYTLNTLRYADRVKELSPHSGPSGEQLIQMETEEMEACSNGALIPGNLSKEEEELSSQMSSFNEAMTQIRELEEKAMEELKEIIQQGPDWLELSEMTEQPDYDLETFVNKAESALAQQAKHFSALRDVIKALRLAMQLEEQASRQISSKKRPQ
Chain of Chromosome-associated kinesin KIF4A (Homo sapiens) (O95239 whole entry): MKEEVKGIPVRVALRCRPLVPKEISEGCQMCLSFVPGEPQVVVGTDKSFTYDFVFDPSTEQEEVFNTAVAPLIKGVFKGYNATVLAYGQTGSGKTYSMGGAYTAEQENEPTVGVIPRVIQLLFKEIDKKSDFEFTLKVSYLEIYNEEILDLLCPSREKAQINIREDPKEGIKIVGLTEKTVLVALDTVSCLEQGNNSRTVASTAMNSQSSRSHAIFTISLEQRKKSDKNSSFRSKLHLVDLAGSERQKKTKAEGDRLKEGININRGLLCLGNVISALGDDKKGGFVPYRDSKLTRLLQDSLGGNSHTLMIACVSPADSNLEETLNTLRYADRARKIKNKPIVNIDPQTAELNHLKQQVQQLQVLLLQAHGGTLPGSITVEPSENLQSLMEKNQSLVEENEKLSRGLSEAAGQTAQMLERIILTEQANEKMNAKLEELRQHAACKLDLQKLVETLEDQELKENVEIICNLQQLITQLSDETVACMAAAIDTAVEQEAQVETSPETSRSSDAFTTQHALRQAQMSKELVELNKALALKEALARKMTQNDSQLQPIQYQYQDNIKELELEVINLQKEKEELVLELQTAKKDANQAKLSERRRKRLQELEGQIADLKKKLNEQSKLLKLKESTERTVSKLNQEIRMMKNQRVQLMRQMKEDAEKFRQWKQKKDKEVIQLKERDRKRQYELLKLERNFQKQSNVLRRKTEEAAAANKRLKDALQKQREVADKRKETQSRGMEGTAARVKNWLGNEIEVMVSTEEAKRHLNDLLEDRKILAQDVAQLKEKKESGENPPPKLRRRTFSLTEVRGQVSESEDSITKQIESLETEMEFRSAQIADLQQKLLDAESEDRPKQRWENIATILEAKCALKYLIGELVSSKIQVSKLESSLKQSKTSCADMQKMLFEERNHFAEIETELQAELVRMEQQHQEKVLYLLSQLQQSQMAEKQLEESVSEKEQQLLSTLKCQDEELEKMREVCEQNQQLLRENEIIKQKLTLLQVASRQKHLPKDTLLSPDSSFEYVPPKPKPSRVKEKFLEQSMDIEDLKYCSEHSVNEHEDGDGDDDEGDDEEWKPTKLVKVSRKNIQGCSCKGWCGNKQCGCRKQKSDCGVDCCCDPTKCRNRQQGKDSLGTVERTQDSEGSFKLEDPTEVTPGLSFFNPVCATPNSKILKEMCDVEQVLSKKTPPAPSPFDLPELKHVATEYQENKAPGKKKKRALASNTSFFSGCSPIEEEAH
Chain of Centromere-associated protein E (Homo sapiens) (Q02224 whole entry): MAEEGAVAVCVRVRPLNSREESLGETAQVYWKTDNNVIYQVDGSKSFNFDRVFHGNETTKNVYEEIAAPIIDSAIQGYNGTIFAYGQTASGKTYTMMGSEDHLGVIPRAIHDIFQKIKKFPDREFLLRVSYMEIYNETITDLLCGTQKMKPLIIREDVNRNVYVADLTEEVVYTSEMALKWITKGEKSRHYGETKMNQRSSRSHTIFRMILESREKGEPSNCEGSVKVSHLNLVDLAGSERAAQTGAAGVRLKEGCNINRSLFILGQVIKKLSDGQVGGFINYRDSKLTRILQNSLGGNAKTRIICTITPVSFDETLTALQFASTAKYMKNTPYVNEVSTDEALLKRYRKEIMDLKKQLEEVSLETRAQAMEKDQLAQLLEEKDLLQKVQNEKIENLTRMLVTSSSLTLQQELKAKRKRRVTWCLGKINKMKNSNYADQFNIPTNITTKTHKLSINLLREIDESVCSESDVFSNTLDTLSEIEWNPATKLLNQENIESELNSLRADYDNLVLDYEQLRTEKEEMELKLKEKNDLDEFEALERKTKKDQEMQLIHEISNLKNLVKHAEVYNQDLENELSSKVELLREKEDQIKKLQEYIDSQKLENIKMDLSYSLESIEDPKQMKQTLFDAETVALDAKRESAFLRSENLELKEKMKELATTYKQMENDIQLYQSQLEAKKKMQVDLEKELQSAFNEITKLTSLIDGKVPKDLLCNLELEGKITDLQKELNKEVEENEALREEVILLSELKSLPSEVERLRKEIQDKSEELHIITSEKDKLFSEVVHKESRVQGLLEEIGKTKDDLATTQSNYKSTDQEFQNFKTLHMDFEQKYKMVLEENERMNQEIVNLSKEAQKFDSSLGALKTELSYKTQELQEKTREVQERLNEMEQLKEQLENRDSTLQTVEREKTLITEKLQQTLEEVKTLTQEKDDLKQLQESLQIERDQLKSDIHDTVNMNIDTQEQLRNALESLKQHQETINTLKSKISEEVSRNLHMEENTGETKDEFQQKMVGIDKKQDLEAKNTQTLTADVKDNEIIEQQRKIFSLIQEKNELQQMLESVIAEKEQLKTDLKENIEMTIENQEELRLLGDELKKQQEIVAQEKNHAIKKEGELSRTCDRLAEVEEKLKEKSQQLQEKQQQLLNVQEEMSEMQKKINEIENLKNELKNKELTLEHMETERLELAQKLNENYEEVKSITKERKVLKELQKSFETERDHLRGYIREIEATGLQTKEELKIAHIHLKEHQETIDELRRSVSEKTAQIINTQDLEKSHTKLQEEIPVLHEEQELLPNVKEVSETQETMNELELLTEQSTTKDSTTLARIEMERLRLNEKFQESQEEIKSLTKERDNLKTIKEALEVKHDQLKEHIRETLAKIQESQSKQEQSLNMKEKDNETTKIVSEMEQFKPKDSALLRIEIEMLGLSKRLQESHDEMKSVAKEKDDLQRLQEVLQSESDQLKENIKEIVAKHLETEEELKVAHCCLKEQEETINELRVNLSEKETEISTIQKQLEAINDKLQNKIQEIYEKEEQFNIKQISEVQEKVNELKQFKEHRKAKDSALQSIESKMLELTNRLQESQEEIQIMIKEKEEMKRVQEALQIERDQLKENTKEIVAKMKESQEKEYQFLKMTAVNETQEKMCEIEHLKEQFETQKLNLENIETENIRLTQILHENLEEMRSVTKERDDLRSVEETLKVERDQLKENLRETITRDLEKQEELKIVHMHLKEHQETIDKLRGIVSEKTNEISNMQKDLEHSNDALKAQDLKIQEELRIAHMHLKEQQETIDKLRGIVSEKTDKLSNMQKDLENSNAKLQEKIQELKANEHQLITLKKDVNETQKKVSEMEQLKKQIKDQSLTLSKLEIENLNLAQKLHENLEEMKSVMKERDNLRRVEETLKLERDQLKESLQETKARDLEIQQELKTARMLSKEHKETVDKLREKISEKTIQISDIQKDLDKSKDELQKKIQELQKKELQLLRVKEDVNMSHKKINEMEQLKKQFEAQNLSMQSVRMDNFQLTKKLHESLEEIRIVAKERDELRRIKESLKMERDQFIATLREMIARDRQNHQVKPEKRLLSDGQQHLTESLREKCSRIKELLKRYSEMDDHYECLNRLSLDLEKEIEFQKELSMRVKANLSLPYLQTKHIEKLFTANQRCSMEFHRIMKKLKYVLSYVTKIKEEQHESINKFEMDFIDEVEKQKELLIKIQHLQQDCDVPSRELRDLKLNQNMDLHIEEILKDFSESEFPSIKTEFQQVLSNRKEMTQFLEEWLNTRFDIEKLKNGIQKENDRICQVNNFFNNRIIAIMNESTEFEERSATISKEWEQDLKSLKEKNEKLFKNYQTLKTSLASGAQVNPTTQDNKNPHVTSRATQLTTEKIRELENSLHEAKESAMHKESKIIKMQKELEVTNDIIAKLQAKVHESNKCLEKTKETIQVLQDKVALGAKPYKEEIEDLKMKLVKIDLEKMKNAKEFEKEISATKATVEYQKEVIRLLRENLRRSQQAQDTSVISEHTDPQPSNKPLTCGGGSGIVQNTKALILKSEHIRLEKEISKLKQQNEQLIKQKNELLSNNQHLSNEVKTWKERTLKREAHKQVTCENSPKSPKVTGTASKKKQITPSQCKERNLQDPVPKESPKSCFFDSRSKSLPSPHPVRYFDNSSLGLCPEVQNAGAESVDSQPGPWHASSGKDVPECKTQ

For `COc1ccc(C(SC[C@H](N)CO)(c2ccccc2)c2ccccc2)cc1`, which Activity (HeLa [1]) is on record?
Its Activity is “inactive”.

What about the inhibition [2] of the same compound?
Its inhibition is “inactive”.

What about the inhibition [3] of the same compound?
The inhibition was “inactive”.

And the inhibition [4]?
Its inhibition is “inactive”.

What about the Activity (HeLa [5]) of the same compound?
The Activity was “Dose-dependent effect”.

What about the “fold change (FC)” value (HeLa [6]) of the same compound?
Its value is 1.63.

And the inhibition [7]?
Its inhibition is “inactive”.

What about the GI50 (K562) of the same compound?
The GI50 was 60 nM.

And the GI50 [8]?
The GI50 was 30 nM.

And the GI50 (SR)?
The GI50 was 10 nM.

What about the GI50 (A549) of the same compound?
The GI50 was 330 nM.

What about the GI50 (EKVX) of the same compound?
Its GI50 is 510 nM.

What about the GI50 (NCI-H226) of the same compound?
Its GI50 is 2750 nM.

What about the GI50 (NCI-H522) of the same compound?
Its GI50 is 220 nM.

And the GI50 (HCC 2998)?
The GI50 was 50 nM.

And the GI50 (HCT-15)?
The GI50 was 210 nM.

And the GI50 (KM12)?
The GI50 was 220 nM.

And the GI50 (SW-620)?
Its GI50 is 70 nM.

What about the GI50 (SF-539) of the same compound?
The GI50 was 260 nM.

And the GI50 (SNB-19)?
The GI50 was 250 nM.

And the GI50 (Malme-3M)?
Its GI50 is 360 nM.

What about the GI50 (M14) of the same compound?
Its GI50 is 20 nM.

And the GI50 (SK-MEL-2)?
The GI50 was 240 nM.

What about the GI50 (SK-MEL-28) of the same compound?
The GI50 was 620 nM.

What about the GI50 (UACC-257) of the same compound?
Its GI50 is 540 nM.

What about the GI50 (UACC-62) of the same compound?
The GI50 was 250 nM.

What about the GI50 (OVCAR-3) of the same compound?
Its GI50 is 200 nM.

And the GI50 (OVCAR-4)?
The GI50 was 1620 nM.

What about the GI50 (OVCAR-5) of the same compound?
The GI50 was 390 nM.

And the GI50 (OVCAR-8)?
The GI50 was 420 nM.

What about the GI50 (786-0) of the same compound?
Its GI50 is 440 nM.

And the GI50 (SN12C)?
Its GI50 is 320 nM.

What about the GI50 (TK-10) of the same compound?
Its GI50 is 460 nM.
